ChEMBL document CHEMBL1123708, “Resolved cis- and trans-2-amino-5-methoxy-1-methyltetralins: central dopamine receptor agonists and antagonists” (1987)
Activity calls are given as the source filed them. No cut-off for these calls is given here.

Key:
Rattus norvegicus [1] = assay: Locomotory activity was determined in non pretreated rats at a dose of 3.2 umol/kg by subcutaneous administration; type: functional
Method in brief: (§1)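 Untreated rats received test drug sc 5 min before a 30-min session in photocell motility meters, with accumulated counts recorded. Activity is expressed as percent of saline controls, mean ± SEM, n = 3-5. Gross behaviour was observed through a semitransparent mirror. Differences from saline controls were assessed by Student's t test.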

[2] = biological target: T1, Dopamine receptor (Rattus norvegicus) (UniProt P25115+P19020+P30729+P18901+P61169); assay: Ability to displace the Dopamine receptor agonist DiPr-5,6-ADTN from rat striatal binding sites in vivo at a dose of 13 uM/kg by subcutaneous administration; type: organism-based
Rattus norvegicus [3] = assay: Change in rectal temperature induced by DiPr-5,6-ADTN at a dose of 13 umol/kg of compound by subcutaneous administration; type: functional
Method in brief: (§2)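 Rats received DiPr-5,6-ADTN (0.25 μmol/kg sc) 100 min and test compound sc 40 min before death. Rectal temperature change (°C) was recorded between 60 and 100 min after DiPr-5,6-ADTN. Values are mean ± SEM, n = 4, with Student's t test vs DiPr-5,6-ADTN alone.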

Rattus norvegicus [4] = assay: Induced locomotor stimulation in non pre-treated rats by 52 umol/kg s.c. administration.; type: functional
Rattus norvegicus [5] = assay: In vivo DOPA accumulation in non pretreated rat limbic system by subcutaneous administration;. indicates 40-50% increase in limbic system after 52 umol/kg (sc); type: functional, organism-based
Method in brief: (§3)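 Rats without pretreatment received test drug sc 65 min and NSD 1015 (100 mg/kg ip) 30 min before death, with saline controls. DOPA was measured in limbic or striatal tissue. Dose for half-maximal change was estimated from 4-5-dose curves (n = 3-5), maximal level as % of control.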

Rattus norvegicus [6] = assay: In vivo DOPA accumulation in non pretreated rat striatum system by subcutaneous administration.; hr indicates 40-50% increase in limbic system after 52 umol/kg (sc); type: functional, organism-based; method in brief: as §3
Rattus norvegicus [7] = assay: Induced locomotor stimulation in non pre-treated rats by 13 umol/kg s.c. administration.; type: functional
Rattus norvegicus [8] = assay: In vivo DOPA accumulation in non pre-treated rat striatal system following s.c. administration.; type: functional; settings: sc; method in brief: as §3
Rattus norvegicus [9] = assay: Locomotory activity was determined in non pretreated rats at a dose of 52 umol/kg by subcutaneous administration; type: functional; method in brief: as §1
Rattus norvegicus [10] = assay: In vivo DOPA accumulation in non pre-treated rat limbic system following s.c. administration.; type: functional; settings: sc; method in brief: as §3
[11] = biological target: T1, Dopamine receptor (Rattus norvegicus); assay: In vivo displacement of DiPr-5,6-ADTN from Dopamine receptors in rat striatum; type: organism-based
Rattus norvegicus [12] = assay: Change in rectal temperature induced by DiPr-5,6-ADTN at a dose of 10 umol/kg of compound by subcutaneous administration; type: functional; method in brief: as §2
[13] = biological target: T1, Dopamine receptor (Rattus norvegicus); assay: Ability to displace the Dopamine receptor agonist DiPr-5,6-ADTN from rat striatal binding sites in vivo at a dose of 10 uM/kg by subcutaneous administration; type: organism-based
Rattus norvegicus [14] = assay: In vivo DOPA accumulation in reserpine pretreated rat limbic system by subcutaneous administration; I denotes inactive; type: functional, organism-based
Method in brief: (§4)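 Rats received reserpine (5 mg/kg sc) 18 h, test drug sc 60 min and NSD 1015 (100 mg/kg ip) 30 min before death, with saline controls. Limbic or striatal DOPA was measured. Dose for half-maximal decrease was estimated from 4-7-dose curves (n = 3-5), minimal level as % of control.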

Rattus norvegicus [15] = assay: In vivo DOPA accumulation in reserpine pretreated rat striatum system by subcutaneous administration; I denotes inactive; type: functional, organism-based; method in brief: as §4
Rattus norvegicus [16] = assay: Locomotory activity was determined in reserpine pretreated rats at a dose of 52 umol/kg by subcutaneous administration. Value is the accumulation counts/30 min; type: functional
Method in brief: (§5)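 Rats were given reserpine 5 mg/kg sc 18 h beforehand, then test drug sc immediately before the activity session. Motor activity was recorded by photocells in motility meters as accumulated counts over 30 min, mean ± SEM, n = 3-4. Gross behaviour was watched for signs of stimulation. Reserpine-only controls were included.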

Rattus norvegicus [17] = assay: Change in rectal temperature induced by DiPr-5,6-ADTN at a dose of 40 umol/kg of compound by subcutaneous administration; type: functional; method in brief: as §2
[18] = biological target: T1, Dopamine receptor (Rattus norvegicus); assay: Ability to displace the Dopamine receptor agonist DiPr-5,6-ADTN from rat striatal binding sites in vivo at a dose of 40 uM/kg by subcutaneous administration; type: organism-based
Rattus norvegicus [19] = assay: In vivo DOPA accumulation in non pretreated rat striatum system by subcutaneous administration; I denotes inactive; type: functional, organism-based; method in brief: as §3
Rattus norvegicus [20] = assay: In vivo DOPA accumulation in non pretreated rat limbic system by subcutaneous administration; I denotes inactive; type: functional, organism-based; method in brief: as §3
Rattus norvegicus [21] = assay: In vivo DOPA accumulation in non pretreated rat striatum system by subcutaneous administration; indicates 40-80% increase in limbic system after 52 umol/kg (sc); type: functional, organism-based; method in brief: as §3
Rattus norvegicus [22] = assay: In vivo DOPA accumulation in non pretreated rat limbic system by subcutaneous administration; indicates 40-80% increase in limbic system after 52 umol/kg (sc); type: functional, organism-based; method in brief: as §3
Rattus norvegicus [23] = assay: Induced locomotor stimulation was determined in non pretreated rats at a dose of 52 uM/kg by subcutaneous administration; type: functional; method in brief: as §1
Rattus norvegicus [24] = assay: In vivo DOPA accumulation in reserpine pretreated rat striatum system by subcutaneous administration; type: functional; method in brief: as §4
[25] = biological target: T1, Dopamine receptor (Rattus norvegicus); assay: Ability to displace the Dopamine receptor agonist DiPr-5,6-ADTN from rat striatal binding sites in vivo at a dose of 52 uM/kg by subcutaneous administration; type: organism-based
Rattus norvegicus [26] = assay: Change in rectal temperature induced by DiPr-5,6-ADTN at a dose of 52 umol/kg of compound by subcutaneous administration; type: functional; method in brief: as §2
Rattus norvegicus [27] = assay: Locomotory activity was determined in reserpine pretreated rats at a dose of 204 umol/kg by subcutaneous administration. Value is the accumulation counts/30 min; type: functional; method in brief: as §5
Rattus norvegicus [28] = assay: In vivo DOPA accumulation in reserpine pretreated rat limbic system by subcutaneous administration; type: functional; settings: sc; method in brief: as §4
Rattus norvegicus [29] = assay: In vivo DOPA accumulation in non pretreated rat striatum system by subcutaneous administration; denotes inactive; type: functional, organism-based; method in brief: as §3
[30] = biological target: T1, Dopamine receptor (Rattus norvegicus); assay: Ability to displace the Dopamine receptor agonist DiPr-5,6-ADTN from rat striatal binding sites in vivo at a dose of 52 umol/kg by subcutaneous administration; type: organism-based
Rattus norvegicus [31] = assay: ((+)-UH-232) induced locomotor stimulation was determined in non pretreated rats at a dose of 52 umol/kg by subcutaneous administration; type: functional
Rattus norvegicus [32] = assay: Locomotory activity was determined in non pretreated rats at a dose of 52 umol/kg by subcutaneous administration; I denotes inactive; type: functional; method in brief: as §1
Rattus norvegicus [33] = assay: In vivo % increase in DOPA accumulation in non pretreated rat limbic system after 52 umol/kg (sc); I denotes inactive; type: functional, organism-based
Rattus norvegicus [34] = assay: In vivo % increase in DOPA accumulation in non pretreated rat striatum system after 52 umol/kg (sc); I denotes inactive; type: functional, organism-based
Rattus norvegicus [35] = assay: In vivo DOPA accumulation in reserpine pretreated rat striatum system by subcutaneous administration; denotes inactive; type: functional, organism-based; method in brief: as §4

Row | Structure (SMILES) | Activity (Rattus norvegicus [1]) [%] | Body temp change (Rattus norvegicus [3]) [°C] | Activity (Rattus norvegicus [4]) [%] | Activity (Rattus norvegicus [7]) [%] | ED50 (Rattus norvegicus [8]) [µmol/kg] | ED50 (Rattus norvegicus [10]) [µmol/kg] | Binding [11] [%] | also measured
1 | CCCCN[C@@H]1CCc2c(O)cccc2[C@@H]1C | 89 | -0.93 | 76 | 80 | – | – | – | Binding [2]: 46%; ED50 (Rattus norvegicus [5]): Weak activity; ED50 (Rattus norvegicus [6]): Weak activity
2 | CCCCN[C@@H]1CCc2c(OC)cccc2[C@@H]1C | 113 | – | – | 82 | 20 | 18 | 76 | Activity (Rattus norvegicus [9]): 135%; Temperature (Rattus norvegicus [3]): -0.25 °C
3 | CN[C@@H]1CCc2c(O)cccc2[C@@H]1C | 143 | – | – | 73 | 7.5 | 5.5 | 54 | Activity (Rattus norvegicus [9]): 47%; Temperature (Rattus norvegicus [3]): 0.15 °C
4 | CCCN(CCC)[C@@H]1CCc2c(O)cccc2[C@@H]1C | 110 | – | 102 | – | 9.4 | 110 | – | Body temp change (Rattus norvegicus [12]): 1.7 °C; Binding [13]: 61%; ED50 (Rattus norvegicus [14]): inactive; ED50 (Rattus norvegicus [15]): inactive; Activity (Rattus norvegicus [16]): 6 counts/30 min; Body temp change (Rattus norvegicus [17]): 1.7 °C; Binding [18]: 21%
5 | CCCN(CCC)[C@@H]1CCc2c(O)cccc2[C@H]1C | – | – | 97 | – | – | – | – | ED50 (Rattus norvegicus [19]): inactive; ED50 (Rattus norvegicus [14]): inactive; ED50 (Rattus norvegicus [20]): inactive; ED50 (Rattus norvegicus [15]): inactive
6 | CCCN(CCC)[C@H]1CCc2c(OC)cccc2[C@@H]1C | – | – | 82 | – | – | – | – | ED50 (Rattus norvegicus [19]): inactive; ED50 (Rattus norvegicus [14]): inactive; ED50 (Rattus norvegicus [20]): inactive; ED50 (Rattus norvegicus [15]): inactive
7 | CCCCN(CCCC)[C@@H]1CCc2c(O)cccc2[C@@H]1C | – | -0.43 | 82 | 89 | – | – | – | Binding [2]: 96%; ED50 (Rattus norvegicus [21]): Weak activity; ED50 (Rattus norvegicus [22]): Weak activity
8 | CCCCN(CCCC)[C@H]1CCc2c(O)cccc2[C@H]1C | – | -0.7 | – | 87 | – | – | – | Binding [2]: 124%; ED50 (Rattus norvegicus [14]): inactive; ED50 (Rattus norvegicus [15]): inactive; Activity (Rattus norvegicus [16]): 6 counts/30 min
9 | CCN(CC)[C@@H]1CCc2c(O)cccc2[C@@H]1C | 113 | 0.2 | 19 | 63 | 6.5 | 13 | 49 | –
10 | C[C@H]1c2cccc(O)c2CC[C@H]1N(C)C | 76 | 1.48 | 1 | 11 | 3.4 | 5.5 | 39 | –
11 | C[C@@H]1c2cccc(O)c2CC[C@@H]1N(C)C | – | 0.88 | 15 | 34 | 8.5 | 8.5 | – | Activity (Rattus norvegicus [23]): 4%; ED50 (Rattus norvegicus [24]; sc): 25 µmol/kg; Binding [2]: 63%; Binding [25]: 22%; Body temp change (Rattus norvegicus [26]): 1.82 °C; Activity (Rattus norvegicus [27]): 7 counts/30 min; ED50 (Rattus norvegicus [28]): 28 µmol/kg
12 | C[C@H]1c2cccc(O)c2CC[C@H]1N | 94 | – | – | 86 | – | – | 98 | Activity (Rattus norvegicus [9]): 97%; ED50 (Rattus norvegicus [29]): inactive; ED50 (Rattus norvegicus [20]): inactive; Temperature (Rattus norvegicus [3]): -0.7 °C
13 | CCN[C@@H]1CCc2c(O)cccc2[C@@H]1C | 83 | -0.5 | 62 | 95 | 6 | 15 | 64 | –
14 | CN[C@@H]1CCc2c(OC)cccc2[C@@H]1C | 86 | – | 29 | 35 | 1.8 | 4.7 | 51 | Binding [30]: 20%; Activity (Rattus norvegicus [31]): 9%; Temperature (Rattus norvegicus [26]): 0.93 °C; Temperature (Rattus norvegicus [3]): -0.25 °C
15 | COc1cccc2c1CC[C@@H](N)[C@H]2C | 136 | – | – | 88 | 4.2 | 4.4 | 83 | Activity (Rattus norvegicus [9]): 62%; Temperature (Rattus norvegicus [3]): -1.33 °C
16 | CCCN(CCC)[C@@H]1CCc2c(OC)cccc2[C@H]1C | – | – | – | – | – | – | – | ED50 (Rattus norvegicus [24]): inactive; ED50 (Rattus norvegicus [19]): inactive; ED50 (Rattus norvegicus [14]): inactive; ED50 (Rattus norvegicus [20]): inactive; Activity (Rattus norvegicus [32]): 88%
17 | CCN(CC)[C@H]1CCc2c(O)cccc2[C@H]1C | – | 0.22 | 40 | 100 | – | – | – | ED50 (Rattus norvegicus [24]; sc): 1.6 µmol/kg; Binding [2]: 70%; ED50 (Rattus norvegicus [33]): inactive; ED50 (Rattus norvegicus [34]): inactive; Activity (Rattus norvegicus [16]): 5 counts/30 min; ED50 (Rattus norvegicus [28]): 1.4 µmol/kg
18 | CCCCN(CCCC)[C@@H]1CCc2c(OC)cccc2[C@@H]1C | – | -0.27 | 96 | 96 | – | – | – | ED50 (Rattus norvegicus [19]): inactive; Binding [2]: 115%; ED50 (Rattus norvegicus [20]): inactive
19 | CCN[C@@H]1CCc2c(OC)cccc2[C@@H]1C | 108 | – | – | 69 | 4.8 | 5.3 | 36 | Activity (Rattus norvegicus [9]): 60%; Temperature (Rattus norvegicus [3]): 1.33 °C
20 | CCCN[C@H]1CCc2c(OC)cccc2[C@H]1C | 113 | – | – | – | – | – | – | Activity (Rattus norvegicus [9]): 119%; ED50 (Rattus norvegicus [19]): inactive; ED50 (Rattus norvegicus [14]): inactive; ED50 (Rattus norvegicus [20]): inactive; Activity (Rattus norvegicus [16]): 12 counts/30 min; ED50 (Rattus norvegicus [35]): inactive
21 | CCCN[C@@H]1CCc2c(O)cccc2[C@@H]1C | 114 | 0.1 | 125 | 107 | 16 | 9 | 66 | –
